Screens deposited in PubChem by several laboratories.
This is a sample that favours compounds with a hit; in the whole collection about 1.6% have one here.
ADAM10 inh – ADAM10 inhibition, QFRET primary screen; hit rate 0.62% among 370,000; recombinant ADAM10, EDANS/DABCYL FRET peptide cleavage, 3 h; O14672; inhibition, % at 7 µM;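 active = inhibition above a per-campaign cutoff equal to the mean of compounds falling between control-based bounds plus 3 SD, cut at about 20% in these data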;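 note: 0% = DMSO wells while the 100% control is not disclosed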
Tn7 DDE FP – inhibitors of Tn7 peptide binding to human fibrin DD(E); AID 720508; P02675; FP displacement of FITC-Tn7 peptide from fibrin DD(E); 0% = median of compound wells per plate; hit rate 0.13% among 370,000; inhibition, % at 8.3 µM;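 active = inhibition above the mean of compounds falling within the control limits plus 3 SD of them, cut at about 14% in these data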;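 note: 0% = plate median of compound wells and 100% = 10 µM Aha-Tn7 peptide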
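Assay system: Human clot-derived fibrin DD(E) complex | Buffer or medium: Tris/NaCl/CaCl2 buffer, pH 7.8 | Repeats: One replicate per compound | Benchmarks: Aha-Tn7 high control | Measure: % inhibition scaled between sample-field median and high-control FP | Schedule: 10 min plus 3 h, room temperature | Signal: Fluorescence polarization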
ADAM17 inh – ADAM17 inhibition, QFRET primary screen. P78536. recombinant ADAM17, EDANS/DABCYL FRET peptide cleavage. inhibition, % at 6.95 µM. hit rate 0.83% among 370,000. AID 720648;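 active = inhibition above the mean of compounds lying between control limits plus 3 SD, set per campaign, cut at about 8.5% in these data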;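 note: 0% = DMSO-only wells as the low control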
Target sequence (P78536 215-824 limits assumed): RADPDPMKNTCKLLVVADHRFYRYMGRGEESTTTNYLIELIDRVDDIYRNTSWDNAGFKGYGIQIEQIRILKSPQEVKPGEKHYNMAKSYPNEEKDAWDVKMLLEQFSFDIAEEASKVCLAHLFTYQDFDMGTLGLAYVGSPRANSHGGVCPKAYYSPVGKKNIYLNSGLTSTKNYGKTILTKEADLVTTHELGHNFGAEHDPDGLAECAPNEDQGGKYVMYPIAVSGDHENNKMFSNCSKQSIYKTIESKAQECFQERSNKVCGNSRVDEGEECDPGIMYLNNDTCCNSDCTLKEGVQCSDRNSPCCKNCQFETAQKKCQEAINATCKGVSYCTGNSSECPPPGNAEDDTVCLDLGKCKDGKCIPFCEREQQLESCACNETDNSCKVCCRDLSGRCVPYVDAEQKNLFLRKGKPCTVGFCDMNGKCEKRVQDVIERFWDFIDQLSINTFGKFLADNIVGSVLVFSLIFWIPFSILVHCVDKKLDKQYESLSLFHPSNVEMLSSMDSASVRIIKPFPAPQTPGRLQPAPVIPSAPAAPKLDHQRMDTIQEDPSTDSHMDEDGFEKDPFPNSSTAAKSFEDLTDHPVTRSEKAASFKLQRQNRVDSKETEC
MT1-MMP act inh – inhibitors of human MT1-MMP activation; P50281; HT1080 RFP-PRO-GFP cells, GFP/RFP ratio fluorescence, overnight; percent of plate control window, DMSO zero; GFP/RFP ratio change, % at 20 µM; hit rate 0.061% among 360,000; AID 651647;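 active = GFP/RFP ratio change of at least 30% with cell ATP level not reduced by more than half and red fluorescence within 50% of control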
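Assay system: HT1080 RFP-PRO-GFP cells | Dosing: 20 µM single dose, 1% DMSO | Incubation: Cells overnight before dosing, compound overnight, 37 °C, 5% CO2 | Evaluation: GFP/RFP fluorescence ratio | Control set: DMSO-only wells and HT1080 RFP-L50D-GFP cell wells as references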
DDE Tn6 FP inh – disrupts Tn6 cyclic peptide binding to fibrin D-Dimer-E complex | hit rate 0.21% among 370,000 | P02675 | AID 720509 | Fibrin DD(E) TRITC-Tn6 fluorescence polarization displacement | inhibition, % at 8.3 µM;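 active = inhibition above a per-campaign cutoff: mean of compounds within control limits plus 3 SD, cut at about 15% in these data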;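 note: 0% = median of all compound wells on the plate and 100% = blocking peptide control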
ADAM10 confirm – human ADAM10 inhibition, confirmation | shares compounds with ADAM10 inh | ADAM10 QFRET peptide cleavage, EDANS fluorescence | inhibition, % at 6.95 µM | hit rate 1% among 2,100 | AID 743208;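 active = inhibition above about 20% chosen separately for each screening run, limit read from the data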;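 note: 0% = DMSO wells and 100% = marimastat wells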
ADAM17 counter – counter-screen for ADAM10 exosite inhibitors: inhibitors of human ADAM17 | shares compounds with ADAM10 inh | ADAM17 QFRET peptide cleavage, EDANS fluorescence | inhibition, % at 6.95 µM | hit rate 0.5% among 2,100;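 active = mean triplicate inhibition above the solvent-only control wells' mean plus 3 SD, cut at about 12% in these data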;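 note: 0% = DMSO wells and 100% = marimastat wells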
An asterisk follows results filed as active; . = not tested or not shown.

SMILES | ADAM10 inh | Tn7 DDE FP | ADAM17 inh | MT1-MMP act inh | DDE Tn6 FP inh | ADAM10 confirm | ADAM17 counter
CSc1ccc(S(=O)(=O)Nc2ccc3c4c(cccc24)CC3)cc1 | 20* | 8 | 7 | -8 | 5 | 10 | 3
C[C@H]1COc2c3ccc(I)cc3nn21 | -7 | -5 | -3 | . | 0 | . | .
COc1ccc(CCNC(=O)c2ccc3c(c2)ncn3C2CCCCC2)cc1 | 8 | -1 | 3 | . | 0 | . | .
Fc1ccccc1-c1n[nH]c(=S)n1N=Cc1ccc(-c2ccccc2)cc1 | 4 | 0 | 0 | . | -5 | . | .
Cc1ccc(NC(=O)COC(=O)c2ccc3c(c2)OCCO3)cc1S(=O)(=O)N1CCOCC1 | 5 | -7 | 6 | 8 | 1 | . | .
C=CCN1C(=O)/C(=C/c2ccc(OCC(=O)O)cc2)S/C1=N/c1nccs1 | 2 | -4 | -2 | 2 | 4 | . | .
CC(C)(C)OC(=O)/C=C/[C@@H](CC1CCCC1)Sc1ccc(C(C)(C)C)cc1 | 1 | -1 | -2 | . | -6 | . | .
O=C(NCC1COc2ccccc2O1)c1ccc(F)c(S(=O)(=O)N2CCOCC2)c1 (configuration not stated) | 3 | -1 | -2 | 3 | 0 | . | .
Cc1nc(NC(=O)c2cc3c(C)nn(-c4ccccc4)c3s2)sc1C(=O)Nc1ccccc1 | 2 | -1 | 1 | 0 | -8 | . | .
Cc1ccccc1-c1ccc2c(c1)[C@@H]1C[C@H](N(C)S(=O)(=O)c3ccc(Cl)cc3)[C@H]([C@H](C)O)CN1CC2 | -99 | 3 | -16 | . | 4 | . | .
COC(=O)C1=C(C)N(C)C(=NCc2ccccc2C(F)(F)F)NC1c1cccc(F)c1 (configuration not stated) | 2 | -7 | 0 | . | -10 | . | .
COC(=O)C(C(=O)OC)[C@H]1C=C[C@@H](C(=O)NS(=O)(=O)c2ccc(C)cc2)N(C(C)=O)C1 | -5 | -7 | 0 | . | 7 | . | .
CCc1cc2c(nc1CC)CCCN2S(=O)(=O)c1c(C)noc1C | -8 | -3 | -3 | . | 0 | . | .
O=C(Nc1ccc(OCC(F)(F)C(F)F)c(C(F)(F)F)c1)c1ccc(Cl)cc1 | 25* | 8 | 4 | -46 | -5 | 10 | 3
C#CCN(C[C@H]1[C@H](OC(=O)NCCCCCC)[C@H](OC(=O)NCCCCCC)CN(C(=O)OC(C)C)N1C(=O)OC(C)C)S(=O)(=O)c1ccc(C)cc1 | -7 | 4 | 0 | . | 2 | . | .
CCOC(=O)C1=CCN(S(=O)(=O)c2ccc(Br)cc2)C1c1ccc(F)cc1 (configuration not stated) | -8 | 9 | 1 | . | 1 | . | .
CCC(=O)OCC(=O)[C@@]1(OC(=O)CC)[C@@H](C)C[C@H]2[C@@H]3CCC4=CC(=O)C=C[C@]4(C)[C@@]3(Cl)[C@@H](O)C[C@@]21C | 21* | -9 | 6 | -5 | -5 | 1 | 0
CCn1c(COc2ccccc2)nnc1SCC(=O)Nc1ccc(S(=O)(=O)Nc2cc(C)nc(C)n2)cc1 | 5 | -10 | 1 | . | 4 | . | .
COC(=O)[C@]12C[C@H](CC(=O)NCc3ccc(OC)c(OC)c3)C(=O)N(Cc3ccccc3)C1=C[C@H](C1CCCC1)O[C@@H]2C | -2 | 3 | 1 | . | 1 | . | .
CCCn1nc([N+](=O)[O-])c(C(C#N)c2nc3ccccc3o2)c(Cl)c1=O (configuration not stated) | 21* | 3 | 7 | 21 | -5 | 2 | 0
COc1ccc(C)c2sc(N(CCCN(C)C)C(=O)c3ccc(S(=O)(=O)N4CCc5ccccc5C4)cc3)nc12 | 31* | -2 | -9 | 0 | -1 | 21* | 11
C=CCNC(=O)c1c(CSc2ccc(Cl)cc2)noc1C(=O)NCc1ccccc1 | 21* | -3 | 8 | 4 | -1 | 6 | 3
CC(CC(=O)O)CC(=O)Nc1cc([N+](=O)[O-])ccc1O (configuration not stated) | 20* | 0 | 1 | 12 | 3 | 4 | 1
COc1ccc(S[C@]2(C(=O)N3CCOCC3)CC(=O)N(c3ccc(C#N)cc3)[C@@H]2c2ccc(OC)cc2)cc1 | 11 | 0 | 5 | . | -6 | . | .
CC(=O)c1cccc(NC(=O)c2ccc3c(c2)CCN3S(=O)(=O)c2ccccc2)c1 | 23* | 5 | 5 | 2 | -1 | 4 | 2
SMILES | ADAM10 inh | Tn7 DDE FP | ADAM17 inh | MT1-MMP act inh | DDE Tn6 FP inh | ADAM10 confirm | ADAM17 counter
CCOC(=O)C1=C(C)N=c2s/c(=C\c3ccc(OC(C)=O)cc3)c(=O)n2C1/C=C/c1ccccc1 (configuration not stated) | 1 | -6 | -1 | -7 | 1 | . | .
Nc1[nH]c(C(=O)c2ccccc2)c(-c2ccc3c(c2)OCO3)c1C(=O)NCCc1c[nH]c2ccccc12 | 27* | 5 | 8 | . | -8 | 6 | 3
COc1ccc(-c2[nH]c(-c3ccc(C)cc3)nc2SCC(=O)Nc2nccs2)cc1 | 20* | 1 | 1 | 3 | -7 | 6 | 3
COc1ccc(C(=O)N2CC3(CC(c4cccc(NC(=O)COc5ccc(Cl)cc5)c4)=NO3)C[C@@H]2C(N)=O)cc1 (some centres not stated) | 23* | 2 | 5 | 2 | -1 | 3 | 1
Cc1cccc(N2CCN(S(=O)(=O)c3ccc4c(c3)CC(=O)N4C)CC2)c1C | 21* | 0 | 1 | -2 | 3 | 1 | 1
COc1ccc(S(=O)(=O)N2CCOCC2)cc1C(=O)Nc1ccc(N2CCCCCC2)cc1 | 20* | -12 | 4 | 0 | -2 | 8 | 4
Cc1ccc(C)c(NC(=O)C2CCCN2S(=O)(=O)c2cccnc2)c1 (configuration not stated) | 1 | -4 | 0 | . | 0 | . | .
COC(=O)[C@]12C[C@H](CC(=O)N3CCOCC3)C(=O)N(Cc3ccccc3)C1=C[C@H](C1CCCC1)O[C@@H]2C | -1 | -2 | -2 | . | 0 | . | .
Cc1ccc(OCC(O)Cn2c3ccccc3c3ccccc32)cc1 (configuration not stated) | 21* | 1 | 7 | -2 | -2 | 18 | 7
O=S(=O)(Nc1ccc2c(c1)OCCO2)c1ccc(Br)s1 | 21* | -1 | 3 | -4 | 5 | 2 | 0
COC(=O)C[C@H]1CC[C@@H]2[C@@H](COc3ccc(NC(=O)C4CCCCC4)cc3C(=O)N2C)O1 | -3 | -2 | 0 | . | -8 | . | .
COCCSc1ncccc1-c1nc2ccccc2[nH]1 | -92 | 5 | -24 | . | -3 | . | .
Cc1cccnc1NC(=O)COc1ccc2oc3c(c2c1)CCCC3 | 82* | -7 | -3 | 5 | 0 | 4 | 1
O=C(Oc1cccc2c(O)cccc12)c1ccccc1 | 23* | 6 | 7 | -5 | 1 | 6 | 2
